Reference: ChEMBL document CHEMBL4043182, “On the synthesis of quinone-based BODIPY hybrids: New insights on antitumor activity and mechanism of action in cancer cells” (Bioorg Med Chem Lett, 2017)
The source made the active and inactive calls. The calls are words filed in the database; no cut-off is given here.

Assays:
PC-3 [1] = experiment: Induction of oxidative stress in human PC3 cells assessed as total GSH levels at 5 uM treated 24 hrs post NAC addition measured after 24 hrs by spectrophotometric analysis (reference value: 3.04 +/- 0.51 microg/mg); assay type: functional
Summary of the method: (§1)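 Cells were pretreated 24 h with 5 mM NAC, then exposed 24 h to test compound at 5 µM. Controls received 0.1% DMSO. Extracts were prepared by sonication and HClO4 precipitation, then neutralized with KOH. Total glutathione was read by DTNB/glutathione reductase/NADPH rate at 412 nm. GSSG was measured after 4-vinylpyridine (0.1%, 1 h, RT) and GSH derived by difference. Values are normalized to protein, triplicates, three independent runs.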

PC-3 [2] = experiment: Induction of oxidative stress in human PC3 cells assessed as total GSSG levels at 5 uM treated 24 hrs post NAC addition measured after 24 hrs by spectrophotometric analysis (reference value: 1.11 +/- 0.12 microg/mg); assay type: functional; summary of the method: as §1
L929 [3] = experiment: Antiproliferative activity against mouse L929 cells after 72 hrs by MTT assay; assay type: cell-based; details: L929, 72 h
Summary of the method: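 MTT reduction: cancer lines plated at 0.7×10^5 to 0.3×10^6 cells/well, V79 and L929 fibroblasts at 0.5×10^5 cells/well. Compounds in DMSO (0.1%) were given for 24 h at 0.04–40.92 µM or 72 h at 0.04–8.19 µM. Fresh medium with 0.5 mg/mL MTT was added for 3 h, then formazan was dissolved in DMSO and read at 595 nm as % of control. IC50 came from nonlinear regression with 95% CI. Doxorubicin (0.001–1.06 µM) was the positive control. Triplicate, ≥3 repeats.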

L929 [4] = experiment: Induction of lipid peroxidation in mouse L929 cells assessed as increase in MDA levels at 2.5 to 10 uM after 24 hrs in absence of NAC by TBARS assay; assay type: cell-based; details: l929, 24 h
Summary of the method: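 TBARS: cells were exposed 24 h, with or without 24 h prior 5 mM NAC, and lysed in Tris-HCl. Lysate was heated with TCA/0.25 M HCl and 6.7 mg/mL TBA for 15 min at 100 °C, centrifuged, and read at 532 nm. Hydrolyzed tetramethoxypropane served as standard, with values normalized to protein. H2O2 (10 µM) was the positive control. Three independent experiments in triplicate; ANOVA/Tukey.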

PC-3 [5] = experiment: Induction of oxidative stress in human PC3 cells assessed as total intracellular thiol levels at 5 uM treated 24 hrs post NAC addition measured after 24 hrs by spectrophotometric analysis (reference value: 4.23 +/- 0.75 microg/mg); assay type: functional; summary of the method: as §1
SF-295 [6] = experiment: Induction of oxidative stress in human SF295 cells assessed as total GSSG levels at 5 uM after 24 hrs by spectrophotometric analysis (reference value: 1.31 +/- 0.55 microg/mg); assay type: functional
HCT-116 [7] = experiment: Induction of oxidative stress in human HCT116 cells assessed as total intracellular thiol levels at 5 uM after 24 hrs by spectrophotometric analysis (reference value: 5.02 +/- 0.91 microg/mg); assay type: functional
HCT-116 [8] = experiment: Induction of oxidative stress in human HCT116 cells assessed as total GSSG levels at 5 uM after 24 hrs by spectrophotometric analysis (reference value: 1.19 +/- 0.37 microg/mg); assay type: functional
HCT-116 [9] = experiment: Induction of oxidative stress in human HCT116 cells assessed as GSH to GSSG ratio at 5 uM treated 24 hrs post NAC addition measured after 24 hrs by spectrophotometric analysis (reference value: 3.09 +/- 0.33 microg/mg); assay type: functional
L929 [10] = experiment: Induction of oxidative stress in mouse L929 cells assessed as total intracellular thiol levels at 5 uM after 24 hrs by spectrophotometric analysis (reference value: 4.87 +/- 0.25 microg/mg); assay type: cell-based; details: l929, 24 h
L929 [11] = experiment: Induction of oxidative stress in mouse L929 cells assessed as total GSSG levels at 5 uM after 24 hrs by spectrophotometric analysis (reference value: 1.05 +/- 0.33 microg/mg); assay type: cell-based; details: l929, 24 h
L929 [12] = experiment: Induction of oxidative stress in mouse L929 cells assessed as total GSSG levels at 5 uM treated 24 hrs post NAC addition measured after 24 hrs by spectrophotometric analysis (reference value: 1.05 +/- 0.33 microg/mg); assay type: cell-based; details: l929, 24 h
L929 [13] = experiment: Induction of oxidative stress in mouse L929 cells assessed as GSH to GSSG ratio at 5 uM after 24 hrs by spectrophotometric analysis (reference value: 3.55 +/- 0.51 microg/mg); assay type: cell-based; details: l929, 24 h
SF-295 [14] = experiment: Cytotoxicity against human SF295 cells after 24 hrs in presence of GSH-OEt by MTT assay; assay type: functional, cell-based; details: SF-295, 24 h
Summary of the method: (§2)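 24 h MTT exposure (0.04–40.92 µM in 0.1% DMSO), with or without co-treatment with GSH ethyl ester (15 mM) to gauge the ROS contribution. MTT was 0.5 mg/mL for 3 h, with formazan dissolved in DMSO and absorbance at 595 nm expressed as % of control. Triplicate, repeated at least three times.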

PC-3 [15] = experiment: Cytotoxicity against human PC3 cells after 24 hrs in absence of GSH-OEt by MTT assay; assay type: functional, cell-based; details: PC-3, 24 h; summary of the method: as §2
SF-295 [16] = experiment: Cytotoxicity against human SF295 cells after 24 hrs in absence of GSH-OEt by MTT assay; assay type: functional, cell-based; details: SF-295, 24 h; summary of the method: as §2
L929 [17] = experiment: Cytotoxicity against mouse L929 cells after 24 hrs in absence of GSH-OEt by MTT assay; assay type: cell-based; details: L929, 24 h; summary of the method: as §2
L929 [18] = experiment: Geno-toxicity in mouse L929 cells assessed as induction of DNA damage at 2.5 to 10 uM after 24 hrs in absence of NAC by alkaline comet assay; assay type: cell-based; details: l929, 24 h
Summary of the method: (§3)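 Alkaline comet assay after 24 h at 2.5, 5 and 10 µM, with or without 24 h pretreatment with 5 mM NAC. Cells were trypsinized and embedded in 0.75% low-melting agarose, then lysed at pH 10, 4 °C, ≥1 h. DNA was unwound 20 min at pH >13 and electrophoresed 20 min at 25 V, 300 mA (0.86 V/cm), then stained with ethidium bromide. 100 cells (2 slides) were scored in classes 0–4 for a damage index. Mean ± SEM, three independent experiments in triplicate.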

PC-3 [19] = experiment: Geno-toxicity in human PC3 cells assessed as induction of DNA damage at 2.5 to 10 uM treated 24 hrs post NAC addition measured after 24 hrs by alkaline comet assay; assay type: functional, cell-based; summary of the method: as §3
HCT-116 [20] = experiment: Geno-toxicity in human HCT116 cells assessed as induction of DNA damage at 2.5 to 10 uM treated 24 hrs post NAC addition measured after 24 hrs by alkaline comet assay; assay type: functional, cell-based; summary of the method: as §3
[21] = Drug uptake in mitochondria of human PC3 cells at 5 uM after 10 mins by MitoTracker Red dye-based confocal microscopic analysis; assay type: ADME, cell-based; details: pc-3, 10 min
Summary of the method: (§4)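 PC3 cells were grown in DMEM with 10% FBS, antibiotics and 2 mM L-glutamine at 37 °C, 5% CO2. Cells were incubated with compound (5 µM) plus LysoTracker Red or MitoTracker Red for 10 min at 37 °C. Live cells were imaged in phenol red-free DMEM by confocal microscopy with a 40X oil objective, exciting at 488 nm (compound) and 543 nm (tracker dyes).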

[22] = Drug uptake in lysosomes of human PC3 cells at 5 uM after 10 mins by LysoTracker Red dye-based confocal microscopic analysis; assay type: ADME, cell-based; details: pc-3, 10 min; summary of the method: as §4

**Q.** Which results are given for CC1(C)OC2=C(C(=O)C(=O)c3ccccc32)C1n1cc(CNC2=[N+]3C(=C(c4ccccc4)c4ccc(Cl)n4[B-]3(F)F)C=C2)nn1 (configuration not stated)?
**A.** Activity (PC-3 [1]): 3.13 µg/mg; Activity (PC-3 [2]): 1.07 µg/mg; IC50 (L929 [3]): 0.92 µM; Activity (L929 [4]): Toxic; Activity (PC-3 [5]): 4.26 µg/mg; Activity (SF-295 [6]): 2.09 µg/mg; Activity (HCT-116 [7]): 3.81 µg/mg; Activity (HCT-116 [8]): 2.01 µg/mg; Activity (HCT-116 [9]): 2.63 µg/mg; Activity (L929 [10]): 3.5 µg/mg; Activity (L929 [11]): 2.27 µg/mg; Activity (L929 [12]): 1.24 µg/mg; Activity (L929 [13]): 0.33; IC50 (SF-295 [14]): 9.81 µM; IC50 (PC-3 [15]): 4.47 µM; IC50 (SF-295 [16]): 1.96 µM; IC50 (L929 [17]): 5.91 µM; Activity (L929 [18]): Toxic; Activity (PC-3 [19]): Active; Activity (HCT-116 [20]): Active; Drug uptake [21]: Metabolite_Notdetected; Drug uptake [22]: Metabolite_Notdetected
